Experiments:
[1] = Metabolic stability in human liver microsomes assessed as parent compound remaining at 1 uM after 30 mins by LC-MS/MS analysis; assay type: ADME; settings: read-out: Stability
[2] = Metabolic stability in CD1 mouse liver microsomes assessed as parent compound remaining at 1 uM after 30 mins by LC-MS/MS analysis; assay type: ADME; settings: read-out: Stability
[3] = Metabolic stability in hamster liver microsomes assessed as parent compound remaining at 1 uM after 30 mins by LC-MS/MS analysis; assay type: ADME; settings: cricetinae, read-out: Stability
[4] = Initial plasma concentration in Swiss albino mouse at 1 mg/kg, iv by LCMS/MS analysis; assay type: ADME, organism-based
Outline: (§1)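 Male Swiss Albino mice. Single intravenous dose of 1 mg/kg, or single oral dose of 12.5 or 25 mg/kg. Plasma parameters were derived for each route: CL, Vdss, t1/2, AUClast and C0 after iv; Cmax, Tmax and AUClast after oral. Oral bioavailability F (%) was taken from the oral and iv exposures.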

[5] = Oral bioavailability in Swiss albino mouse at 25 mg/kg by LCMS/MS analysis; assay type: ADME, organism-based; settings: in vivo; outline: as §1
[6] = Clearance in Swiss albino mouse at 1 mg/kg, iv by LCMS/MS analysis; assay type: ADME, organism-based; settings: in vivo; outline: as §1
[7] = Volume of distribution at steady state in Swiss albino mouse at 1 mg/kg, iv by LCMS/MS analysis; assay type: ADME, organism-based; settings: in vivo, read-out: Vdss; outline: as §1
[8] = Half life in Swiss albino mouse at 1 mg/kg, iv by LCMS/MS analysis; assay type: ADME, organism-based; settings: in vivo; outline: as §1
[9] = AUC (last) in Swiss albino mouse at 1 mg/kg, iv by LCMS/MS analysis; assay type: ADME, organism-based; set-up: dose 1 mg/kg, time 0 - last, route intravenous; settings: in vivo; outline: as §1
[10] = Cmax in Swiss albino mouse at 25 mg/kg, po by LCMS/MS analysis; assay type: ADME, organism-based; set-up: dose 25 mg/kg, route oral; settings: in vivo; outline: as §1
[11] = Tmax in Swiss albino mouse at 25 mg/kg, po by LCMS/MS analysis; assay type: ADME, organism-based; settings: in vivo; outline: as §1
[12] = AUC (last) in Swiss albino mouse at 25 mg/kg, po by LCMS/MS analysis; assay type: ADME, organism-based; set-up: dose 25 mg/kg, route oral, time 0 - last; settings: in vivo; outline: as §1
[13] = Metabolic stability in hamster liver microsomes assessed as parent compound remaining at 1 uM after 1 hr by LC-MS/MS analysis; assay type: ADME; settings: cricetinae, read-out: Stability
[14] = Cmax in Swiss albino mouse at 12.5 mg/kg, po by LCMS/MS analysis; assay type: ADME, organism-based; set-up: dose 12.5 mg/kg, route oral; settings: in vivo; outline: as §1
[15] = Tmax in Swiss albino mouse at 12.5 mg/kg, po by LCMS/MS analysis; assay type: ADME, organism-based; settings: in vivo; outline: as §1
[16] = AUC (last) in Swiss albino mouse at 12.5 mg/kg, po by LCMS/MS analysis; assay type: ADME, organism-based; set-up: dose 12.5 mg/kg, route oral, time 0 - last; settings: in vivo; outline: as §1
[17] = Oral bioavailability in Swiss albino mouse at 12.5 mg/kg by LCMS/MS analysis; assay type: ADME, organism-based; settings: in vivo; outline: as §1
[18] = Metabolic stability in human liver microsomes assessed as parent compound remaining at 1 uM after 1 hr by LC-MS/MS analysis; assay type: ADME; settings: read-out: Stability
[19] = Metabolic stability in CD1 mouse liver microsomes assessed as parent compound remaining at 1 uM after 1 hr by LC-MS/MS analysis; assay type: ADME; settings: read-out: Stability
[20] = Stability in 0.1 M HCl at pH 1 at 20 degC; assay type: physicochemical; settings: buffer

| SMILES | C0 [4] [ng/mL] | bioavailability [5] [%] | clearance [6] [mL/min/kg] | Vd [7] [L/kg] | half-life [8] [h] | AUC(0-t) [9] [ng·h/mL] | Cmax [10] [ng/mL] | Tmax [11] [h] | AUC(0-t) [12] [ng·h/mL] | other results |
| --- | --- | --- | --- | --- | --- | --- | --- | --- | --- | --- |
| O=[N+]([O-])c1cn2c(n1)OC(COc1ccc(OC(F)(F)F)cc1)C2 (stereo not given) | 610 | 52 | 13 | 2.2 | 3.2 | 1140 | 1800 | 1 | 14800 |  |
| CC1(COc2ccc(OC(F)(F)F)cc2)Cn2cc([N+](=O)[O-])nc2O1 (racemic) | 880 | 79 | 9.5 | 1.7 | 2.2 | 1690 | 4100 | 4 | 33500 |  |
| C[C@]1(COc2ccc(N3CCC(Oc4ccc(OC(F)(F)F)cc4)CC3)cc2)Cn2cc([N+](=O)[O-])nc2O1 |  |  |  |  |  |  |  |  |  | remaining at 1 h, 1 µM [13]: 55% |
| C[C@]1(COc2ccc(OC(F)(F)F)cc2)Cn2cc([N+](=O)[O-])nc2O1 | 360 |  | 11 | 2.6 | 2.7 | 1390 |  |  |  | Cmax [14]: 1300 ng/mL; Tmax [15]: 2 h; AUC(0-t) [16]: 15800 ng·h/mL; bioavailability [17]: 91% |
| CC1(CN2CCN(c3ccc(F)cc3)CC2)Cn2cc([N+](=O)[O-])nc2O1 (stereo not given) |  |  |  |  |  |  |  |  |  | remaining at 1 h, 1 µM [18]: 49%; remaining at 1 h, 1 µM [19]: 14% |
| CC1(CNc2ccc(OC(F)(F)F)cc2)Cn2cc([N+](=O)[O-])nc2O1 (stereo not given) |  |  |  |  |  |  |  |  |  | Stability [20]: Unstable |
| CC1(COc2ccc(C(F)(F)F)cn2)Cn2cc([N+](=O)[O-])nc2O1 (racemic) |  |  |  |  |  |  |  |  |  | remaining at 1 h, 1 µM [18]: 84%; remaining at 1 h, 1 µM [19]: 69%; Stability [20]: Unstable |

More lines, main results first:

| C0 [4] [ng/mL] | bioavailability [5] [%] | clearance [6] [mL/min/kg] | Vd [7] [L/kg] | half-life [8] [h] | AUC(0-t) [9] [ng·h/mL] | Cmax [10] [ng/mL] | Tmax [11] [h] | AUC(0-t) [12] [ng·h/mL] | SMILES | other results |
| --- | --- | --- | --- | --- | --- | --- | --- | --- | --- | --- |
| 300 | 63 | 28 | 7.5 | 3.8 | 480 | 700 | 6 | 7580 | CC1(COc2ccc(-c3ccc(F)cc3)cc2)Cn2cc([N+](=O)[O-])nc2O1 (racemic) | remaining at 0.5 h, 1 µM [1]: 88%; remaining at 0.5 h, 1 µM [2]: 57%; remaining at 0.5 h, 1 µM [3]: 42% |
| 340 | 18 | 7.6 | 5.7 | 11 | 2130 | 290 | 6 | 9810 | CC1(COc2ccc(-c3ccc(OC(F)(F)F)cc3)cc2)Cn2cc([N+](=O)[O-])nc2O1 (stereo not given) |  |
